# Test system: U2OS
# Assay: Multiplex assay against U2OS
# Assay type: toxicity, cell-based
# Settings: human
# In short: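 At seeding, live cells were stained with Hoechst33342, BioTracker Green Microtubule Cytoskeleton Dye, MitoTracker Red and Annexin V Alexa Fluor 680. After compound addition they were imaged on a CQ1 microscope at 37°C and 5% CO2, and CellPathfinder machine-learning gating sorted them into Hoechst high-intensity objects or normal cells, with normal cells further split into healthy, pyknosed or fragmented nuclei and pyknosed cells into mitotic or apoptotic. Tubulin, mitochondrial-mass and membrane-permeability phenotypes are given as per cents of cells with healthy nuclei.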
# [1] = 12 h, 1 µM, compound concentration 1 uM, replicate 1
# [2] = 12 h, 1 µM, compound concentration 1 uM, replicate 2
# [3] = 12 h, 10 µM, compound concentration 10 uM, replicate 1
# [4] = 12 h, 10 µM, compound concentration 10 uM, replicate 2
# [5] = 24 h, 1 µM, compound concentration 1 uM, replicate 1
# [6] = 24 h, 1 µM, compound concentration 1 uM, replicate 2
# [7] = 24 h, 10 µM, compound concentration 10 uM, replicate 1
# [8] = 24 h, 10 µM, compound concentration 10 uM, replicate 2
# [9] = 48 h, 1 µM, compound concentration 1 uM, replicate 1
# [10] = 48 h, 1 µM, compound concentration 1 uM, replicate 2
# [11] = 48 h, 10 µM, compound concentration 10 uM, replicate 1
# [12] = 48 h, 10 µM, compound concentration 10 uM, replicate 2
compound,measurement,setting,value
CCn1cc(-c2ccnc3[nH]c(-c4cccc(CN(C)C)c4)cc23)c(-c2ccc(NC(=O)N(C)C)cc2)n1 [GSK-1070916],Population Apoptotic (%),[1],25%
same,Population Fragmented Nuclei (%),[1],4%
same,Population Healthy Nuclei (%),[1],91%
same,Population Hoechst High Intensity Objects (%),[1],2%
same,Population Membrane Permeable-Phenotype (%),[1],28%
same,Population Mitochondria Different-Phenotype (%),[1],17%
same,Population Mitotic Cells (%),[1],75%
same,Population Normal (%),[1],97%
same,Population Pyknosed Nuclei (%),[1],3%
same,Population Tubulin-Different-Phenotype (%),[1],24%
same,Total Cell Count,[1],141
same,Population Apoptotic (%),[2],100%
same,Population Fragmented Nuclei (%),[2],12%
same,Population Healthy Nuclei (%),[2],86%
same,Population Hoechst High Intensity Objects (%),[2],14%
same,Population Membrane Permeable-Phenotype (%),[2],30%
same,Population Mitochondria Different-Phenotype (%),[2],35%
same,Population Mitotic Cells (%),[2],0%
same,Population Normal (%),[2],85%
same,Population Pyknosed Nuclei (%),[2],1%
same,Population Tubulin-Different-Phenotype (%),[2],26%
same,Total Cell Count,[2],97
same,Population Apoptotic (%),[3],50%
same,Population Fragmented Nuclei (%),[3],12%
same,Population Healthy Nuclei (%),[3],62%
same,Population Hoechst High Intensity Objects (%),[3],9%
same,Population Membrane Permeable-Phenotype (%),[3],32%
same,Population Mitochondria Different-Phenotype (%),[3],44%
same,Population Mitotic Cells (%),[3],49%
same,Population Normal (%),[3],90%
same,Population Pyknosed Nuclei (%),[3],24%
same,Population Tubulin-Different-Phenotype (%),[3],99%
same,Total Cell Count,[3],207
same,Population Apoptotic (%),[4],48%
same,Population Fragmented Nuclei (%),[4],24%
same,Population Healthy Nuclei (%),[4],48%
same,Population Hoechst High Intensity Objects (%),[4],16%
same,Population Membrane Permeable-Phenotype (%),[4],37%
same,Population Mitochondria Different-Phenotype (%),[4],67%
same,Population Mitotic Cells (%),[4],51%
same,Population Normal (%),[4],83%
same,Population Pyknosed Nuclei (%),[4],27%
same,Population Tubulin-Different-Phenotype (%),[4],100%
same,Total Cell Count,[4],76
same,Population Apoptotic (%),[5],38%
same,Population Fragmented Nuclei (%),[5],6%
same,Population Healthy Nuclei (%),[5],81%
same,Population Hoechst High Intensity Objects (%),[5],2%
same,Population Membrane Permeable-Phenotype (%),[5],15%
same,Population Mitochondria Different-Phenotype (%),[5],27%
same,Population Mitotic Cells (%),[5],61%
same,Population Normal (%),[5],97%
same,Population Pyknosed Nuclei (%),[5],12%
same,Population Tubulin-Different-Phenotype (%),[5],15%
same,Total Cell Count,[5],141
same,Population Apoptotic (%),[6],40%
same,Population Fragmented Nuclei (%),[6],8%
same,Population Healthy Nuclei (%),[6],83%
same,Population Hoechst High Intensity Objects (%),[6],18%
same,Population Membrane Permeable-Phenotype (%),[6],22%
same,Population Mitochondria Different-Phenotype (%),[6],63%
same,Population Mitotic Cells (%),[6],60%
same,Population Normal (%),[6],81%
same,Population Pyknosed Nuclei (%),[6],8%
same,Population Tubulin-Different-Phenotype (%),[6],18%
same,Total Cell Count,[6],92
same,Population Apoptotic (%),[7],65%
same,Population Fragmented Nuclei (%),[7],13%
same,Population Healthy Nuclei (%),[7],45%
same,Population Hoechst High Intensity Objects (%),[7],16%
same,Population Membrane Permeable-Phenotype (%),[7],50%
same,Population Mitochondria Different-Phenotype (%),[7],85%
same,Population Mitotic Cells (%),[7],34%
same,Population Normal (%),[7],83%
same,Population Pyknosed Nuclei (%),[7],40%
same,Population Tubulin-Different-Phenotype (%),[7],98%
same,Total Cell Count,[7],216
same,Population Apoptotic (%),[8],64%
same,Population Fragmented Nuclei (%),[8],17%
same,Population Healthy Nuclei (%),[8],36%
same,Population Hoechst High Intensity Objects (%),[8],18%
same,Population Membrane Permeable-Phenotype (%),[8],63%
same,Population Mitochondria Different-Phenotype (%),[8],87%
same,Population Mitotic Cells (%),[8],35%
same,Population Normal (%),[8],81%
same,Population Pyknosed Nuclei (%),[8],45%
same,Population Tubulin-Different-Phenotype (%),[8],100%
same,Total Cell Count,[8],72
CCN1CCN(Cc2ccc(Nc3ncc(F)c(-c4cc(F)c5nc(C)n(C(C)C)c5c4)n3)nc2)CC1.CS(=O)(=O)O,Population Apoptotic (%),[1],46%
same,Population Fragmented Nuclei (%),[1],18%
same,Population Healthy Nuclei (%),[1],63%
same,Population Hoechst High Intensity Objects (%),[1],8%
same,Population Membrane Permeable-Phenotype (%),[1],4%
same,Population Mitochondria Different-Phenotype (%),[1],92%
same,Population Mitotic Cells (%),[1],53%
same,Population Normal (%),[1],91%
same,Population Pyknosed Nuclei (%),[1],17%
same,Population Tubulin-Different-Phenotype (%),[1],91%
same,Total Cell Count,[1],160
same,Population Apoptotic (%),[2],40%
same,Population Fragmented Nuclei (%),[2],17%
same,Population Healthy Nuclei (%),[2],67%
same,Population Hoechst High Intensity Objects (%),[2],6%
same,Population Membrane Permeable-Phenotype (%),[2],8%
same,Population Mitochondria Different-Phenotype (%),[2],91%
same,Population Mitotic Cells (%),[2],60%
same,Population Normal (%),[2],93%
same,Population Pyknosed Nuclei (%),[2],14%
same,Population Tubulin-Different-Phenotype (%),[2],97%
same,Total Cell Count,[2],73
same,Population Apoptotic (%),[3],82%
same,Population Fragmented Nuclei (%),[3],35%
same,Population Healthy Nuclei (%),[3],29%
same,Population Hoechst High Intensity Objects (%),[3],5%
same,Population Membrane Permeable-Phenotype (%),[3],66%
same,Population Mitochondria Different-Phenotype (%),[3],100%
same,Population Mitotic Cells (%),[3],18%
same,Population Normal (%),[3],94%
same,Population Pyknosed Nuclei (%),[3],35%
same,Total Cell Count,[3],151
same,Population Apoptotic (%),[4],83%
same,Population Fragmented Nuclei (%),[4],32%
same,Population Healthy Nuclei (%),[4],22%
same,Population Hoechst High Intensity Objects (%),[4],9%
same,Population Membrane Permeable-Phenotype (%),[4],88%
same,Population Mitochondria Different-Phenotype (%),[4],94%
same,Population Mitotic Cells (%),[4],16%
same,Population Normal (%),[4],90%
same,Population Pyknosed Nuclei (%),[4],45%
same,Population Tubulin-Different-Phenotype (%),[4],100%
same,Total Cell Count,[4],88
same,Population Apoptotic (%),[5],53%
same,Population Fragmented Nuclei (%),[5],19%
same,Population Healthy Nuclei (%),[5],59%
same,Population Hoechst High Intensity Objects (%),[5],8%
same,Population Membrane Permeable-Phenotype (%),[5],10%
same,Population Mitochondria Different-Phenotype (%),[5],91%
same,Population Mitotic Cells (%),[5],46%
same,Population Normal (%),[5],91%
same,Population Pyknosed Nuclei (%),[5],20%
same,Population Tubulin-Different-Phenotype (%),[5],89%
same,Total Cell Count,[5],171
same,Population Apoptotic (%),[6],58%
same,Population Fragmented Nuclei (%),[6],20%
same,Population Healthy Nuclei (%),[6],61%
same,Population Hoechst High Intensity Objects (%),[6],10%
same,Population Membrane Permeable-Phenotype (%),[6],21%
same,Population Mitochondria Different-Phenotype (%),[6],85%
same,Population Mitotic Cells (%),[6],41%
same,Population Normal (%),[6],89%
same,Population Pyknosed Nuclei (%),[6],17%
same,Population Tubulin-Different-Phenotype (%),[6],87%
same,Total Cell Count,[6],75
same,Population Apoptotic (%),[7],96%
same,Population Fragmented Nuclei (%),[7],41%
same,Population Healthy Nuclei (%),[7],8%
same,Population Hoechst High Intensity Objects (%),[7],8%
same,Population Membrane Permeable-Phenotype (%),[7],72%
same,Population Mitochondria Different-Phenotype (%),[7],90%
same,Population Mitotic Cells (%),[7],3%
same,Population Normal (%),[7],91%
same,Population Pyknosed Nuclei (%),[7],49%
same,Population Tubulin-Different-Phenotype (%),[7],90%
same,Total Cell Count,[7],135
same,Population Apoptotic (%),[8],97%
same,Population Fragmented Nuclei (%),[8],27%
same,Population Healthy Nuclei (%),[8],13%
same,Population Hoechst High Intensity Objects (%),[8],20%
same,Population Membrane Permeable-Phenotype (%),[8],100%
same,Population Mitochondria Different-Phenotype (%),[8],87%
same,Population Mitotic Cells (%),[8],2%
same,Population Normal (%),[8],79%
same,Population Pyknosed Nuclei (%),[8],59%
same,Population Tubulin-Different-Phenotype (%),[8],100%
same,Total Cell Count,[8],74
same,Population Apoptotic (%),[9],55%
same,Population Fragmented Nuclei (%),[9],26%
same,Population Membrane Permeable-Phenotype (%),[9],18%
same,Population Mitochondria Different-Phenotype (%),[9],82%
same,Population Mitotic Cells (%),[9],44%
same,Population Pyknosed Nuclei (%),[9],21%
same,Population Tubulin-Different-Phenotype (%),[9],79%
same,Total Cell Count,[9],215
same,Population Apoptotic (%),[10],64%
same,Population Fragmented Nuclei (%),[10],25%
same,Population Healthy Nuclei (%),[10],51%
same,Population Hoechst High Intensity Objects (%),[10],8%
same,Population Membrane Permeable-Phenotype (%),[10],31%
same,Population Mitochondria Different-Phenotype (%),[10],71%
same,Population Mitotic Cells (%),[10],35%
same,Population Normal (%),[10],91%
same,Population Pyknosed Nuclei (%),[10],22%
same,Population Tubulin-Different-Phenotype (%),[10],84%
same,Total Cell Count,[10],81
same,Population Apoptotic (%),[11],98%
same,Population Fragmented Nuclei (%),[11],43%
same,Population Healthy Nuclei (%),[11],2%
same,Population Hoechst High Intensity Objects (%),[11],15%
same,Population Membrane Permeable-Phenotype (%),[11],100%
same,Population Mitochondria Different-Phenotype (%),[11],100%
same,Population Mitotic Cells (%),[11],1%
same,Population Normal (%),[11],84%
same,Population Pyknosed Nuclei (%),[11],53%
same,Population Tubulin-Different-Phenotype (%),[11],100%
same,Total Cell Count,[11],137
same,Population Apoptotic (%),[12],100%
same,Population Fragmented Nuclei (%),[12],17%
same,Population Healthy Nuclei (%),[12],45%
same,Population Hoechst High Intensity Objects (%),[12],34%
same,Population Mitochondria Different-Phenotype (%),[12],95%
same,Population Mitotic Cells (%),[12],0%
same,Population Normal (%),[12],65%
same,Population Pyknosed Nuclei (%),[12],36%
same,Population Tubulin-Different-Phenotype (%),[12],95%
same,Total Cell Count,[12],70

# Source: ChEMBL document CHEMBL4689842, “EUbOPEN Chemogenomics Library wave 1” (2021)
